ChEMBL document CHEMBL1127831, “Synthesis and structure-activity relationships of new antitumor taxoids. Effects of cyclohexyl substitution at the C-3' and/or C-2 of taxotere (docetaxel)” (J Med Chem, 1994)
In brackets after ≈: the same amount, converted by molar mass.

How the values were obtained:
[1] = Ratio of inhibition of the rate of microtubule disassembly by the compound to that of paclitaxel; assay type: functional
Outline: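 Porcine brain tubulin, MAP-depleted on phosphocellulose, used at 9 μM in MES pH 6.8 buffer with glycerol, 6 mM MgCl2 and 1 mM GTP. Taxoid in ethanol (0.1–5 μM) was added, tubulin polymerized 30 min at 37 °C, then cooled to 6 °C. Depolymerization rate was taken from the turbidity (350 nm) decline slope. The IC50 for 50% rate decrease was divided by the paclitaxel IC50.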

P388 [2] = assay: In vitro cytotoxicity against murine P388 doxorubicin resistant leukemia cell line; assay type: functional, cell-based; details: Mus musculus
Outline: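 P388/Dox cells grown in RPMI 1640 with 10% foetal calf serum, 2-mercaptoethanol, L-glutamine and antibiotics, with doxorubicin 1 μg/mL kept in the medium. Seeded at 1×10^5 cells/mL and exposed 96 h to a range of taxoid concentrations, quadruplicate points. Neutral red 0.02% added for 16 h, cells lysed in 1% SDS, OD read at 540 and 346 nm. IC50 = 50% growth inhibition, from three separate experiments.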

P388 [3] = assay: In vitro cytotoxicity against murine P388 leukemia cell line; assay type: functional, cell-based; details: Mus musculus
Outline: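 P388 cells kept in RPMI 1640 with 10% foetal calf serum, 10 μM 2-mercaptoethanol, 2 mM L-glutamine and penicillin/streptomycin. Seeded at 1×10^5 cells/mL and grown 96 h with various taxoid concentrations, each in quadruplicate. Viability read by 16 h neutral red (0.02%) uptake, SDS lysis and OD at 540 and 346 nm. IC50 for 50% growth inhibition taken from three separate experiments.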

Structure (SMILES) | IC50 ratio [1] | IC50 (P388 [2]) [µg/mL] | IC50 (P388 [3]) [µg/mL]
CC(=O)O[C@H]1C(=O)[C@@]2(C)C([C@H](OC(=O)C3CCCCC3)[C@]3(O)C[C@H](OC(=O)[C@H](O)C(NC(=O)c4ccccc4)c4ccccc4)C(C)=C1C3(C)C)[C@]1(OC(C)=O)CO[C@@H]1C[C@@H]2O (stereo not given in full) | 1.7 | 7.5 (≈ 8.72 µM) | 0.45 (≈ 0.523 µM)
CC(=O)O[C@@]12CO[C@@H]1C[C@H](O)[C@@]1(C)C(=O)[C@H](O)C3=C(C)[C@@H](OC(=O)[C@H](O)C(NC(=O)OC(C)(C)C)c4ccccc4)C[C@@](O)([C@@H](OC(=O)C4CCCCC4)C12)C3(C)C (stereo not given in full) | 0.85 | 6.3 (≈ 7.74 µM) | 0.09 (≈ 0.111 µM)
CC(=O)O[C@@]12CO[C@@H]1C[C@H](O)[C@@]1(C)C(=O)[C@H](O)C3=C(C)[C@@H](OC(=O)[C@H](O)C(NC(=O)OC(C)(C)C)C4CCCCC4)C[C@@](O)([C@@H](OC(=O)C4CCCCC4)C12)C3(C)C (stereo not given in full) | 2 | 3.6 (≈ 4.39 µM) | 0.076 (≈ 0.0927 µM)

Further lines, with some results ahead:

IC50 ratio [1] | Structure (SMILES) | IC50 (P388 [2]) [µg/mL] | IC50 (P388 [3]) [µg/mL]
0.72 | CC(=O)O[C@@]12CO[C@@H]1C[C@H](O)[C@@]1(C)C(=O)[C@H](O)C3=C(C)[C@@H](OC(=O)[C@H](O)C(NC(=O)OC(C)(C)C)C4CCCCC4)C[C@@](O)([C@@H](OC(=O)c4ccccc4)C12)C3(C)C (stereo not given in full) | 3.1 (≈ 3.81 µM) | 0.063 (≈ 0.0774 µM)
0.7 | CC(=O)O[C@@]12CO[C@@H]1C[C@H](O)[C@@]1(C)C(=O)[C@H](O)C3=C(C)[C@@H](OC(=O)[C@H](O)[C@@H](NC(=O)OC(C)(C)C)c4ccccc4)C[C@@](O)([C@@H](OC(=O)c4ccccc4)[C@H]21)C3(C)C.O.O.O [DOCETAXEL] | 1.5 | 0.008
